Test results: publication PMC6500982 (Cancer Science, 2019)

Experiment: Safety and tolerability
Assay type: in vivo, human
Summary of the method: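 Patients (enrolled January 2015–February 2016) received oral test compound in four cohorts: 160, 320 or 480 mg QD, or 300 mg BID. Dosing continued until progression, unacceptable AEs or consent withdrawal. AEs were graded by CTCAE v4.0, alongside laboratory tests, vital signs and ECGs. The safety population was all patients receiving ≥1 dose.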

Structure (SMILES): CC#CC(=O)N1CC[C@@H](n2c(=O)n(-c3ccc(Oc4ccccc4)cc3)c3c(N)ncnc32)C1 [tirabrutinib]
- All AEs, Any grade (160 mg QD N = 3): 3 (100.0) n (%)
- All AEs, Grade ≥3 (160 mg QD N = 3): 1 (33.3) n (%)
- Anemia, Any grade (160 mg QD N = 3): 0 n (%)
- Anemia, Grade ≥3 (160 mg QD N = 3): 0 n (%)
- Arthralgia, Any grade (160 mg QD N = 3): 1 (33.3) n (%)
- Arthralgia, Grade ≥3 (160 mg QD N = 3): 0 n (%)
- Aspartate aminotransferase increased, Any grade (160 mg QD N = 3): 0 n (%)
- Aspartate aminotransferase increased, Grade ≥3 (160 mg QD N = 3): 0 n (%)
- Constipation, Any grade (160 mg QD N = 3): 0 n (%)
- Constipation, Grade ≥3 (160 mg QD N = 3): 0 n (%)
- Cystitis, Any grade (160 mg QD N = 3): 0 n (%)
- Cystitis, Grade ≥3 (160 mg QD N = 3): 0 n (%)
- Diarrhea, Any grade (160 mg QD N = 3): 0 n (%)
- Diarrhea, Grade ≥3 (160 mg QD N = 3): 0 n (%)
- Dysgeusia, Any grade (160 mg QD N = 3): 0 n (%)
- Dysgeusia, Grade ≥3 (160 mg QD N = 3): 0 n (%)
- Gamma‐glutamyltransferase increased, Any grade (160 mg QD N = 3): 0 n (%)
- Gamma‐glutamyltransferase increased, Grade ≥3 (160 mg QD N = 3): 0 n (%)
- Headache, Any grade (160 mg QD N = 3): 1 (33.3) n (%)
- Headache, Grade ≥3 (160 mg QD N = 3): 0 n (%)
- Hypokalemia, Any grade (160 mg QD N = 3): 0 n (%)
- Hypokalemia, Grade ≥3 (160 mg QD N = 3): 0 n (%)
- Hypophosphatemia, Any grade (160 mg QD N = 3): 0 n (%)
- Hypophosphatemia, Grade ≥3 (160 mg QD N = 3): 0 n (%)
- Insomnia, Any grade (160 mg QD N = 3): 0 n (%)
- Insomnia, Grade ≥3 (160 mg QD N = 3): 0 n (%)
- Leukopenia, Any grade (160 mg QD N = 3): 0 n (%)
- Leukopenia, Grade ≥3 (160 mg QD N = 3): 0 n (%)
- Lymphopenia, Any grade (160 mg QD N = 3): 0 n (%)
- Lymphopenia, Grade ≥3 (160 mg QD N = 3): 0 n (%)
- Malaise, Any grade (160 mg QD N = 3): 2 (66.7) n (%)
- Malaise, Grade ≥3 (160 mg QD N = 3): 0 n (%)
- Myalgia, Any grade (160 mg QD N = 3): 2 (66.7) n (%)
- Myalgia, Grade ≥3 (160 mg QD N = 3): 0 n (%)
- Nasopharyngitis, Any grade (160 mg QD N = 3): 1 (33.3) n (%)
- Nasopharyngitis, Grade ≥3 (160 mg QD N = 3): 0 n (%)
- Nausea, Any grade (160 mg QD N = 3): 0 n (%)
- Nausea, Grade ≥3 (160 mg QD N = 3): 0 n (%)
- Neutropenia, Any grade (160 mg QD N = 3): 1 (33.3) n (%)
- Neutropenia, Grade ≥3 (160 mg QD N = 3): 1 (33.3) n (%)
- Pharyngitis, Any grade (160 mg QD N = 3): 1 (33.3) n (%)
- Pharyngitis, Grade ≥3 (160 mg QD N = 3): 0 n (%)
- Pyrexia, Any grade (160 mg QD N = 3): 0 n (%)
- Pyrexia, Grade ≥3 (160 mg QD N = 3): 0 n (%)
- Rash, Any grade (160 mg QD N = 3): 1 (33.3) n (%)
- Rash, Grade ≥3 (160 mg QD N = 3): 0 n (%)
- Thrombocytopenia, Any grade (160 mg QD N = 3): 0 n (%)
- Thrombocytopenia, Grade ≥3 (160 mg QD N = 3): 0 n (%)
- Upper respiratory tract inflammation, Any grade (160 mg QD N = 3): 1 (33.3) n (%)
- Upper respiratory tract inflammation, Grade ≥3 (160 mg QD N = 3): 0 n (%)
- Vomiting, Any grade (160 mg QD N = 3): 0 n (%)
- Vomiting, Grade ≥3 (160 mg QD N = 3): 0 n (%)
- All AEs, Any grade (300 mg BID N = 7): 7 (100.0) n (%)
- All AEs, Grade ≥3 (300 mg BID N = 7): 3 (42.9) n (%)
- Anemia, Any grade (300 mg BID N = 7): 1 (14.3) n (%)
- Anemia, Grade ≥3 (300 mg BID N = 7): 1 (14.3) n (%)
- Arthralgia, Any grade (300 mg BID N = 7): 1 (14.3) n (%)
- Arthralgia, Grade ≥3 (300 mg BID N = 7): 0 n (%)
- Aspartate aminotransferase increased, Any grade (300 mg BID N = 7): 1 (14.3) n (%)
- Aspartate aminotransferase increased, Grade ≥3 (300 mg BID N = 7): 0 n (%)
- Constipation, Any grade (300 mg BID N = 7): 1 (14.3) n (%)
- Constipation, Grade ≥3 (300 mg BID N = 7): 0 n (%)
- Cystitis, Any grade (300 mg BID N = 7): 1 (14.3) n (%)
- Cystitis, Grade ≥3 (300 mg BID N = 7): 0 n (%)
- Diarrhea, Any grade (300 mg BID N = 7): 2 (28.6) n (%)
- Diarrhea, Grade ≥3 (300 mg BID N = 7): 0 n (%)
- Dysgeusia, Any grade (300 mg BID N = 7): 1 (14.3) n (%)
- Dysgeusia, Grade ≥3 (300 mg BID N = 7): 0 n (%)
- Gamma‐glutamyltransferase increased, Any grade (300 mg BID N = 7): 1 (14.3) n (%)
- Gamma‐glutamyltransferase increased, Grade ≥3 (300 mg BID N = 7): 0 n (%)
- Headache, Any grade (300 mg BID N = 7): 1 (14.3) n (%)
- Headache, Grade ≥3 (300 mg BID N = 7): 0 n (%)
- Hypokalemia, Any grade (300 mg BID N = 7): 0 n (%)
- Hypokalemia, Grade ≥3 (300 mg BID N = 7): 0 n (%)
- Hypophosphatemia, Any grade (300 mg BID N = 7): 0 n (%)
- Hypophosphatemia, Grade ≥3 (300 mg BID N = 7): 0 n (%)
- Insomnia, Any grade (300 mg BID N = 7): 3 (42.9) n (%)
- Insomnia, Grade ≥3 (300 mg BID N = 7): 0 n (%)
- Leukopenia, Any grade (300 mg BID N = 7): 0 n (%)
- Leukopenia, Grade ≥3 (300 mg BID N = 7): 0 n (%)
- Lymphopenia, Any grade (300 mg BID N = 7): 0 n (%)
- Lymphopenia, Grade ≥3 (300 mg BID N = 7): 0 n (%)
- Malaise, Any grade (300 mg BID N = 7): 0 n (%)
- Malaise, Grade ≥3 (300 mg BID N = 7): 0 n (%)
- Myalgia, Any grade (300 mg BID N = 7): 0 n (%)
- Myalgia, Grade ≥3 (300 mg BID N = 7): 0 n (%)
- Nasopharyngitis, Any grade (300 mg BID N = 7): 1 (14.3) n (%)
- Nasopharyngitis, Grade ≥3 (300 mg BID N = 7): 0 n (%)
- Nausea, Any grade (300 mg BID N = 7): 2 (28.6) n (%)
- Nausea, Grade ≥3 (300 mg BID N = 7): 0 n (%)
- Neutropenia, Any grade (300 mg BID N = 7): 0 n (%)
- Neutropenia, Grade ≥3 (300 mg BID N = 7): 0 n (%)
- Pharyngitis, Any grade (300 mg BID N = 7): 1 (14.3) n (%)
- Pharyngitis, Grade ≥3 (300 mg BID N = 7): 0 n (%)
- Pyrexia, Any grade (300 mg BID N = 7): 2 (28.6) n (%)
- Pyrexia, Grade ≥3 (300 mg BID N = 7): 0 n (%)
- Rash, Any grade (300 mg BID N = 7): 1 (14.3) n (%)
- Rash, Grade ≥3 (300 mg BID N = 7): 0 n (%)
- Thrombocytopenia, Any grade (300 mg BID N = 7): 0 n (%)
- Thrombocytopenia, Grade ≥3 (300 mg BID N = 7): 0 n (%)
- Upper respiratory tract inflammation, Any grade (300 mg BID N = 7): 0 n (%)
- Upper respiratory tract inflammation, Grade ≥3 (300 mg BID N = 7): 0 n (%)
- Vomiting, Any grade (300 mg BID N = 7): 2 (28.6) n (%)
- Vomiting, Grade ≥3 (300 mg BID N = 7): 0 n (%)
- All AEs, Any grade (320 mg QD N = 3): 3 (100.0) n (%)
- All AEs, Grade ≥3 (320 mg QD N = 3): 2 (66.7) n (%)
- Anemia, Any grade (320 mg QD N = 3): 0 n (%)
- Anemia, Grade ≥3 (320 mg QD N = 3): 0 n (%)
- Arthralgia, Any grade (320 mg QD N = 3): 1 (33.3) n (%)
- Arthralgia, Grade ≥3 (320 mg QD N = 3): 0 n (%)
- Aspartate aminotransferase increased, Any grade (320 mg QD N = 3): 0 n (%)
- Aspartate aminotransferase increased, Grade ≥3 (320 mg QD N = 3): 0 n (%)
- Constipation, Any grade (320 mg QD N = 3): 1 (33.3) n (%)
- Constipation, Grade ≥3 (320 mg QD N = 3): 0 n (%)
- Cystitis, Any grade (320 mg QD N = 3): 1 (33.3) n (%)
- Cystitis, Grade ≥3 (320 mg QD N = 3): 0 n (%)
- Diarrhea, Any grade (320 mg QD N = 3): 1 (33.3) n (%)
- Diarrhea, Grade ≥3 (320 mg QD N = 3): 0 n (%)
- Dysgeusia, Any grade (320 mg QD N = 3): 0 n (%)
- Dysgeusia, Grade ≥3 (320 mg QD N = 3): 0 n (%)
- Gamma‐glutamyltransferase increased, Any grade (320 mg QD N = 3): 1 (33.3) n (%)
- Gamma‐glutamyltransferase increased, Grade ≥3 (320 mg QD N = 3): 0 n (%)
- Headache, Any grade (320 mg QD N = 3): 0 n (%)
- Headache, Grade ≥3 (320 mg QD N = 3): 0 n (%)
- Hypokalemia, Any grade (320 mg QD N = 3): 0 n (%)
- Hypokalemia, Grade ≥3 (320 mg QD N = 3): 0 n (%)
- Hypophosphatemia, Any grade (320 mg QD N = 3): 0 n (%)
- Hypophosphatemia, Grade ≥3 (320 mg QD N = 3): 0 n (%)
- Insomnia, Any grade (320 mg QD N = 3): 0 n (%)
- Insomnia, Grade ≥3 (320 mg QD N = 3): 0 n (%)
- Leukopenia, Any grade (320 mg QD N = 3): 2 (66.7) n (%)
- Leukopenia, Grade ≥3 (320 mg QD N = 3): 2 (66.7) n (%)
- Lymphopenia, Any grade (320 mg QD N = 3): 1 (33.3) n (%)
- Lymphopenia, Grade ≥3 (320 mg QD N = 3): 1 (33.3) n (%)
- Malaise, Any grade (320 mg QD N = 3): 0 n (%)
- Malaise, Grade ≥3 (320 mg QD N = 3): 0 n (%)
